The results in this text go back to ChEMBL document CHEMBL1140065, “Potent cationic inhibitors of West Nile virus NS2B/NS3 protease with serum stability, cell permeability and antiviral activity” (J Med Chem, 2008).

Molecules are shown by their SMILES. Calls of active or inactive are those of the source. No cut-off for these calls is given here. Starred links: 1 amine or outer side, 2 acyl side, 3 side chain; linkers in the order of their positions; H or OH if unused. Non-standard residues stand in square brackets, D forms with d. Residues, ends and D or L forms follow the SMILES beside them. *: point of attachment. Hydrocinnamoyl = O=C(CCc1ccccc1)*; hArg = N=C(N)NCCCC[C@H](N)C(=O)O; Cit = NC(=O)NCCC[C@H](N)C(=O)O; Orn = NCCC[C@H](N)C(=O)O; 2Abz = Nc1ccccc1C(=O)O; Cbz = O=C(OCc1ccccc1)*; PhAc = O=C(Cc1ccccc1)*; CO = O=C([*:1])[*:2]; NHBn = c1ccc(CN*)cc1; Bz = O=C(c1ccccc1)*

The target in one data set is Genome polyprotein (West Nile virus, UniProt P06935). As to the kind of experiment: Inhibition of WNV recombinant NS2B-NS3 protease.
Genome polyprotein, sequence (P06935 1371-1501 limits assumed): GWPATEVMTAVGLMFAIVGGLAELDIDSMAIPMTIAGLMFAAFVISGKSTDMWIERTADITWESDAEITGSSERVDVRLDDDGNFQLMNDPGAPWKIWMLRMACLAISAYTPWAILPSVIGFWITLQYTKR
Genome polyprotein, sequence (P06935 1502-2120 limits assumed): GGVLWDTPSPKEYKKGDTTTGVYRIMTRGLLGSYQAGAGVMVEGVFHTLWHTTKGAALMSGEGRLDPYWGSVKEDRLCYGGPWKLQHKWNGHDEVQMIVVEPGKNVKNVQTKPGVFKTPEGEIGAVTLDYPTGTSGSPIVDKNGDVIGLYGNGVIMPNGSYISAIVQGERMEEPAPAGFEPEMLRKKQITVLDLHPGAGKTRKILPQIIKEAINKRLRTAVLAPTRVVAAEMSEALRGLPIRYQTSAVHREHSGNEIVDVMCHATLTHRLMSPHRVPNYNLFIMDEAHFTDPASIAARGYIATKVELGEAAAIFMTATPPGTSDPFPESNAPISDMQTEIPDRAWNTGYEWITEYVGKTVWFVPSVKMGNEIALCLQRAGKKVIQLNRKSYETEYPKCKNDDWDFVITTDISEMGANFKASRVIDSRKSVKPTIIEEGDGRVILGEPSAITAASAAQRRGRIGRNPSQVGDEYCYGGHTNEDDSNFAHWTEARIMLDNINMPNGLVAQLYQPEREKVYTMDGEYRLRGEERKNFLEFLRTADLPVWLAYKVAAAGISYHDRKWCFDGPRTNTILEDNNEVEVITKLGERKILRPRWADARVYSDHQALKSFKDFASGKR
Data set [1] addresses Genome polyprotein (West Nile virus) (UniProt P06935). In words: Inhibition of WNV recombinant NS2B-NS3 protease at 10 uM. The procedure, abridged: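 Single-concentration screen at 10 µM inhibitor, scoring inhibition of recombinant WNV protease processing of the chromogenic tetrapeptide substrate Ac-LKKR-pNA.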
The subject of data set [2] is West Nile virus. As to the kind of experiment: Antiviral activity against WNV Kunjin infected african green monkey Vero cells assessed as reduction in plaque size at 12.5 uM measured at 48 hrs postinfection. The data set is classed as functional, organism-based. The procedure, abridged: (§1)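 Vero cells were seeded at 4 × 10^4 per well and grown to about 90% confluence, then washed with PBS and serum-free medium. Cells were coinfected with WNV Kunjin (moi 0.04) plus compound at 100 nM–200 µM for 2 h at 37 °C. Overlay was M199, 3% FBS, 1.2% carboxymethyl cellulose, 48 h. Plaques were immunostained with anti-NS1 antibody and read as infrared area; ten plaques averaged per well, duplicates, IC50 from dose-response.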

The subject of data set [3] is West Nile virus. In words: Antiviral activity against WNV Kunjin infected african green monkey Vero cells assessed as reduction in plaque size measured at 48 hrs postinfection. The format is functional, organism-based. The procedure, abridged: as §1
The species entered for a further data set is Bos taurus. As to the kind of experiment: Inhibition of bovine trypsin at 1 uM.
Data set [4] has as its target Coagulation factor X (Bos taurus) (UniProt P00743). As to the kind of experiment: Inhibition of bovine factor 10a at 1 uM.
Data set [5] deals with Plasminogen (Homo sapiens) (UniProt P00747). In words: Inhibition of human plasmin at 1 uM.
Plasminogen (Homo sapiens), sequence (P00747 97-580 limits assumed): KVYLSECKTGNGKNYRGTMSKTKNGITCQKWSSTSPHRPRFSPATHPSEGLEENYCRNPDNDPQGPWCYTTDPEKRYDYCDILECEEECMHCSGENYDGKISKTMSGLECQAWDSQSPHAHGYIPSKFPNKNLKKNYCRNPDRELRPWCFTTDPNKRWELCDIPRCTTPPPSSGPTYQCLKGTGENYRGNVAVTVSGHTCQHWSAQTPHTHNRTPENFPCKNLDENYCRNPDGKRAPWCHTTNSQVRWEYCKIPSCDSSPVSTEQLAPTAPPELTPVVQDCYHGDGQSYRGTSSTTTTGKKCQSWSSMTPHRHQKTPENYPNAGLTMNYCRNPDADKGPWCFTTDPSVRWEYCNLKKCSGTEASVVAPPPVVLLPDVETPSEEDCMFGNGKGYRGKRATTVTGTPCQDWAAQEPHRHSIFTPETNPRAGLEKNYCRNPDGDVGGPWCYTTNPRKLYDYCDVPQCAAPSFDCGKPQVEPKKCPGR
Plasminogen (Homo sapiens), sequence (P00747 581-810 limits assumed): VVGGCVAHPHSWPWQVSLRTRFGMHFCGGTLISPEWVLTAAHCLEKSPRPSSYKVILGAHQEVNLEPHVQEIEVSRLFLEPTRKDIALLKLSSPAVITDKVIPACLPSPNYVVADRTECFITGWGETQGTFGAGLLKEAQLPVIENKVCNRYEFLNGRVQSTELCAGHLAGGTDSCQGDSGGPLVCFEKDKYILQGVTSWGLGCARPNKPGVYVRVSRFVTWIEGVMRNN
Data set [6] addresses Urokinase-type plasminogen activator (Homo sapiens) (UniProt P00749). In words: Inhibition of human urokinase at 1 uM.
Another data set relates to Vero. In words: Cytotoxicity against african green monkey Vero cells upto 400 uM after 72 hrs by MTT assay. The data set is classed as cell-based. Conditions: chlorocebus sabaeus. The procedure, abridged: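 MTT viability in Vero cells seeded at 4 × 10^4 per well and grown to about 90% confluence (~12 h). Fresh medium held compound at 5 nM–400 µM, with control medium ± DMSO. After 72 h, MTT was added for 3.5 h at 37 °C, then HCl/isopropanol for 4 h at RT. Absorbance was read at 550 nm; CC50 estimated; duplicates.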

For orientation: IC50 means the concentration at which inhibition is half-maximal. Usually Ki stands for a dissociation constant, usually derived from enzyme kinetics or from competition with a known ligand. The inhibition is the drop in the measured response relative to a control, in per cent.

Genome polyprotein (West Nile virus), sequence (P06935 whole entry): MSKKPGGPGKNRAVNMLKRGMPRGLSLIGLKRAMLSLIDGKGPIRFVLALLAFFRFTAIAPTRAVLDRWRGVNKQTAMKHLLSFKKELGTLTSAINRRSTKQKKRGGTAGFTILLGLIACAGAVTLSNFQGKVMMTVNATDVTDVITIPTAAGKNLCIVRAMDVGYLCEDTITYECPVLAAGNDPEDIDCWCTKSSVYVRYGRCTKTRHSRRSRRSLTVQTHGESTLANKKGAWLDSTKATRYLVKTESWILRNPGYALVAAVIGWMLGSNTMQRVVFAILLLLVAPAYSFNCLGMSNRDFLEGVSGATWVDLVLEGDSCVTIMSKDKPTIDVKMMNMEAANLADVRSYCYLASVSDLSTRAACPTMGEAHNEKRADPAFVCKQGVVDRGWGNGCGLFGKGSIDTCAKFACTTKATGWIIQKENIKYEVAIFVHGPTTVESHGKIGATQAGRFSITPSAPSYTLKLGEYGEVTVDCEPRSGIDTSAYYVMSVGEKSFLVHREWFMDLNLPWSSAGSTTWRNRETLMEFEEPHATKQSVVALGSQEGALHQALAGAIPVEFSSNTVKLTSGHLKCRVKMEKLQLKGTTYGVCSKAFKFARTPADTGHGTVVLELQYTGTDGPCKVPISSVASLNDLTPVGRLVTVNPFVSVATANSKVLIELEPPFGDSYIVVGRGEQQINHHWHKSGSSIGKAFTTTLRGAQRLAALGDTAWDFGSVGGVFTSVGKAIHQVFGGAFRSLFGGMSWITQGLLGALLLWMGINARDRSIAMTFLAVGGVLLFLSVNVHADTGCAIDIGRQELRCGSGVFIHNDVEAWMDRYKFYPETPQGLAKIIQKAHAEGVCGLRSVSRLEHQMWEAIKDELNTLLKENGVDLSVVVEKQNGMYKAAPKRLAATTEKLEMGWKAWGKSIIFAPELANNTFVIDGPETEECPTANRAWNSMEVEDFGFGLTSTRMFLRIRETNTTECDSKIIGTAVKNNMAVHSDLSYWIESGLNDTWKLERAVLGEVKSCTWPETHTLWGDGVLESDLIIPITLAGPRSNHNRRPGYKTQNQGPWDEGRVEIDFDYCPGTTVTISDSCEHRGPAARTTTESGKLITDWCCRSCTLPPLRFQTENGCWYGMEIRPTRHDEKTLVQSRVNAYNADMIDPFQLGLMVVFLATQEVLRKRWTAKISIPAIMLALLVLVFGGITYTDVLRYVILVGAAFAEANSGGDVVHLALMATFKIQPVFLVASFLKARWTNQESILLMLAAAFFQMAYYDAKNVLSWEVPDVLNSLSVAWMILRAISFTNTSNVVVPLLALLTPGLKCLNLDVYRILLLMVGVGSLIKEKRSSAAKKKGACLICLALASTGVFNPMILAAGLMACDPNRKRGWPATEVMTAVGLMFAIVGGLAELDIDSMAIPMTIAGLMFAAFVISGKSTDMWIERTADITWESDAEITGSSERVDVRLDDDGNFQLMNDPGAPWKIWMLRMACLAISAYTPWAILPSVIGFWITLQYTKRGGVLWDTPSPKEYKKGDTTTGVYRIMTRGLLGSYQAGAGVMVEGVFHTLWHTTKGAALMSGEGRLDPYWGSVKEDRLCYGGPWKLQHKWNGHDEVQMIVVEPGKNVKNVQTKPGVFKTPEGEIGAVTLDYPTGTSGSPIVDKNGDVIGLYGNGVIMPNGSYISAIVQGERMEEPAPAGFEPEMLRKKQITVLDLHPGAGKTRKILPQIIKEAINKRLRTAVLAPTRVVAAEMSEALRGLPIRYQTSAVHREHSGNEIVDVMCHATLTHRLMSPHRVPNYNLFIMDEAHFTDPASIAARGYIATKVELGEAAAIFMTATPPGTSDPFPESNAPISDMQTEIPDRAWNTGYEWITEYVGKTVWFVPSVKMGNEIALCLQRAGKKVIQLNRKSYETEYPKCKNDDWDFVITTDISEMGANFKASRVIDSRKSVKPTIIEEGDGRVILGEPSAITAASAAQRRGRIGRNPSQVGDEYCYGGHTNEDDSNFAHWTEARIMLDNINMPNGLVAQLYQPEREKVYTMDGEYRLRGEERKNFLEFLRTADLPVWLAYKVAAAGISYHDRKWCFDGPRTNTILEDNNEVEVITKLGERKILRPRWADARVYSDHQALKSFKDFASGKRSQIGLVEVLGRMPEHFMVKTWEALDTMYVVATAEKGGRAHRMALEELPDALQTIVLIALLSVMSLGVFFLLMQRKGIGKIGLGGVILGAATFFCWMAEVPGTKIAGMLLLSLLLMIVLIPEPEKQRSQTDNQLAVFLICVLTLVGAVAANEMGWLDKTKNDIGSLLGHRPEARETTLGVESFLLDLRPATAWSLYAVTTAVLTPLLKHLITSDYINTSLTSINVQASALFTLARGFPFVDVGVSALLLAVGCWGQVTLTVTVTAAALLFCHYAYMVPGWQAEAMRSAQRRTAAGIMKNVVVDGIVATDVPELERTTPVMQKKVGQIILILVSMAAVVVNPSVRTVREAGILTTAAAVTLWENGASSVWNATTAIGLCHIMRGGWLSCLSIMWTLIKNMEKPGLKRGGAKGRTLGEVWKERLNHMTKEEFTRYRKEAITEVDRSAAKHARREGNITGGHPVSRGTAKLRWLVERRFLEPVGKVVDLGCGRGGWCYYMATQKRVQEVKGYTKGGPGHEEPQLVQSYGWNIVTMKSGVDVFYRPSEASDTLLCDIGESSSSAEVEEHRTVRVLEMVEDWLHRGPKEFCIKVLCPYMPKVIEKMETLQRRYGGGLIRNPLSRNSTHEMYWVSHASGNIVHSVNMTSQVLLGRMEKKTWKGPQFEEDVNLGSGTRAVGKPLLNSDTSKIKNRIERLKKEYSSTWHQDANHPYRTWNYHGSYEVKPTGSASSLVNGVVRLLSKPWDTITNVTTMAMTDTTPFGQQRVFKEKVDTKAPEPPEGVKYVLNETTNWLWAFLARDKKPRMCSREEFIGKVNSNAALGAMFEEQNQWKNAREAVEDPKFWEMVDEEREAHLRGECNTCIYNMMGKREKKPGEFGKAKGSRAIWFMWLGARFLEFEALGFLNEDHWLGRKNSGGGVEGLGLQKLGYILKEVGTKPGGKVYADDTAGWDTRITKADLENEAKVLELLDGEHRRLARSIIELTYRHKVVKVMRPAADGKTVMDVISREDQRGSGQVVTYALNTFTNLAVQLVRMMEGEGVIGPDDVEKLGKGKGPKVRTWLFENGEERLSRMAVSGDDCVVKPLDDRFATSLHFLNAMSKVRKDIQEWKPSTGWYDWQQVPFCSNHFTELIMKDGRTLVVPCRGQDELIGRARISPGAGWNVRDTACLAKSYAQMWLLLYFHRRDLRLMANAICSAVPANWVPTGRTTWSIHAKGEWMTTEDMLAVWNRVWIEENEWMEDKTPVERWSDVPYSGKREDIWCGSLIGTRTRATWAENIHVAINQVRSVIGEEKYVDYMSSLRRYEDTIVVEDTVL

On to `COc1cccc(CC(=O)N[C@@H](CCCCN)C(=O)N[C@@H](CCCCN)C(=O)N[C@H](C=O)CCCN=C(N)N)c1`, for which, on Genome polyprotein, the IC50 worked out at 60 nM and the Ki was determined as 11 nM.

As for `N=C(N)NCCC[C@@H](C=O)NC(=O)[C@H](CCCCN)NC(=O)[C@H](CCCCN)NC(=O)/C=C/c1ccccc1`, the inhibition in [1] is above 80%. For the same compound, on Genome polyprotein, the IC50 worked out at 580 nM and the Ki was found to be 104 nM.

In the case of `COc1ccc2ccc([C@H](C)C(=O)N[C@@H](CCCCN)C(=O)N[C@@H](CCCCN)C(=O)N[C@H](C=O)CCCNC(=N)N)cc2c1`, the inhibition in [1] is above 80%. On Genome polyprotein, the IC50 was determined as 112 nM and the Ki came to 20 nM.

`N=C(N)NCCC[C@@H](C=O)NC(=O)[C@H](CCCCN)NC(=O)[C@H](CCCCN)NC(=O)Cc1ccc(-c2ccccc2)cc1`: the inhibition in data set [1] was above 80%. On Genome polyprotein, the IC50 was 32 nM and the Ki came to 6 nM.

As to `NCCCC[C@H](NC(=O)c1ccc2ccccc2c1)C(=O)N[C@@H](CCCCN)C(=O)N[C@H](C=O)CCCN=C(N)N`, at Genome polyprotein, the IC50 worked out at 231 nM and the Ki amounted to 41 nM.

As to `N=C(N)NCCC[C@@H](C=O)NC(=O)[C@H](CCCCN)NC(=O)[C@H](CCCCN)NC(=O)COc1ccccc1`, at Genome polyprotein, the IC50 was 107 nM and the Ki is 19 nM.

Take `COc1cccc(CC(=O)N[C@@H](CCCCN)C(=O)N[C@@H](CCCCN)C(=O)N[C@H](C=O)CCCNC(=N)N)c1`: the inhibition in [1] is above 80%.

Regarding `N=C(N)NCCC[C@@H](C=O)NC(=O)[C@H](CCCCN)NC(=O)[C@H](CCCCN)NC(=O)c1ccc2ccccc2c1`, the inhibition in data set [1] is above 80%.

In the case of `NCCCC[C@H](NC(=O)c1ccccc1)C(=O)N[C@@H](CCCCN)C(=O)N[C@H](C=O)CCCN=C(N)N` (Bz-Lys-Lys-Arg-aldehyde), on Genome polyprotein, the IC50 was 271 nM and the Ki came to 49 nM.

As to `NCCCC[C@H](NC(=O)OCc1ccccc1)C(=O)N[C@@H](CCCCN)C(=O)N[C@H](C=O)CCCN=C(N)N` (Cbz-Lys-Lys-Arg-aldehyde), on Genome polyprotein, the half-inhibitory concentration (IC50) is 222 nM and the Ki turned out to be 40 nM.

Turning to `N=C(N)NCCC[C@@H](C=O)NC(=O)[C@H](CCCCN)NC(=O)[C@H](CCCCN)NC(=O)c1ccccc1N` (H-[2Abz]KKR-aldehyde), on Genome polyprotein, the IC50 was determined as 891 nM and the Ki stood at 160 nM.

For the compound `NCCCC[C@H](NC(=O)CCc1ccccc1)C(=O)N[C@@H](CCCCN)C(=O)N[C@H](C=O)CCCN=C(N)N` (Hydrocinnamoyl-Lys-Lys-Arg-aldehyde), on Genome polyprotein, the IC50 was 454 nM and the Ki is 81 nM.

Consider `NCCCC[C@H](NC(=O)[C@H](CCCN=C(N)N)NC(=O)Cc1ccccc1)C(=O)N[C@H](C=O)CCCN=C(N)N` (PhAc-Arg-Lys-Arg-aldehyde), for which, on Genome polyprotein, the IC50 was determined as 154 nM and the Ki came out at 28 nM.

`N=C(N)NCCC[C@@H](C=O)NC(=O)[C@H](CCCNC(=N)N)NC(=O)[C@H](CCCCN)NC(=O)Cc1ccccc1` (PhAc-Lys-Arg-Arg-aldehyde): at Genome polyprotein, the IC50 came to 325 nM and the Ki worked out at 58 nM.

On to `N=C(N)NCCC[C@@H](C=O)NC(=O)[C@H](CCCCN)NC(=O)[C@H](CCCCN)NC(=O)Cc1ccccc1` (PhAc-Lys-Lys-Arg-aldehyde), for which the inhibition in [1] was above 80%; in the data set listed under Bos taurus, 25%; in data set [4] it was 0%; in data set [5], 12%; in [6] it was 0%. Also, the result in the data set on West Nile virus [2] was Active. Also, the IC50 in the data set on West Nile virus [3] stood at 1600 nM.

`NCCCC[C@H](NC(=O)Cc1ccccc1)C(=O)N[C@@H](CCCCN)C(=O)N[C@H](C=O)CCCN=C(N)N` (PhAc-Lys-Lys-Arg-aldehyde): on Genome polyprotein, the IC50 is 51 nM and the Ki is 9 nM. In addition, the Activity result with Vero was “Non-toxic”.

For `NCCCC[C@H](NC(=O)Cc1ccccc1)C(=O)N[C@@H](CCCCN)C(=O)N[C@H](C=O)Cc1c[nH]c2ccccc12` (PhAc-Lys-Lys-Trp-aldehyde), on Genome polyprotein, the IC50 was 25700 nM and the Ki came out at 4600 nM.

For the compound `N=C(N)NCCC[C@@H](C=O)NC(=O)[C@H](CCCNC(N)=O)NC(=O)[C@H](CCCCN)NC(=O)Cc1ccccc1` (PhAc-Lys-[Cit]-Arg-aldehyde), at Genome polyprotein, the IC50 worked out at 11600 nM and the Ki stood at 2070 nM.

On to `N=C(N)NCCC[C@@H](C=O)NC(=O)[C@H](CCCN)NC(=O)[C@H](CCCCN)NC(=O)Cc1ccccc1` (PhAc-Lys-[Orn]-Arg-aldehyde), for which, at Genome polyprotein, the IC50 came to 73 nM and the Ki stood at 13 nM.

In the case of `N=C(N)NCCCC[C@H](NC(=O)[C@H](CCCCN)NC(=O)Cc1ccccc1)C(=O)N[C@H](C=O)CCCNC(=N)N` (PhAc-Lys-[hArg]-Arg-aldehyde), on Genome polyprotein, the IC50 worked out at 297 nM and the Ki stood at 53 nM.

`N=C(N)NCCC[C@@H](C=O)NC(=O)[C@H](CCCCN)NC(=O)[C@H](CCCNC(N)=O)NC(=O)Cc1ccccc1` (PhAc-[Cit]-Lys-Arg-aldehyde): at Genome polyprotein, the IC50 turned out to be 619 nM and the Ki is 111 nM.

For `N=C(N)NCCC[C@@H](C=O)NC(=O)[C@H](CCCCN)NC(=O)[C@H](CCCN)NC(=O)Cc1ccccc1` (PhAc-[Orn]-Lys-Arg-aldehyde), on Genome polyprotein, the IC50 is 255 nM and the Ki turned out to be 46 nM.

Regarding `N=C(N)NCCCC[C@H](NC(=O)Cc1ccccc1)C(=O)N[C@@H](CCCCN)C(=O)N[C@H](C=O)CCCNC(=N)N` (PhAc-[hArg]-Lys-Arg-aldehyde), on Genome polyprotein, the IC50 was found to be 254 nM and the Ki is 44 nM.

Turning to `N=C(N)NCCC[C@@H](C=O)NC(=O)[C@H](CCCCN)NC(=O)[C@H](CCCCN)NC(=O)NCc1ccccc1` ({NHBn-CO}-Lys-Lys-Arg-aldehyde), in [1], the inhibition was above 80%. Further, on Genome polyprotein, the IC50 was determined as 146 nM and the Ki is 26 nM.
